From ChEMBL document CHEMBL4020840, “Synthesis and Biological Evaluation of Selenium-Containing 4-Anilinoquinazoline Derivatives as Novel Antimitotic Agents” (J Med Chem, 2018) come the findings set out here.

The term inhibition denotes the share of the control response that was lost under treatment. The term IC50 denotes the midpoint of a concentration-inhibition curve. Lower therefore signals greater potency.

Experiment [1] concerns A549. Description: Cell cycle arrest in human A549 cells assessed as decrease in G1 phase at 4 nM up to 24 hrs by propidium iodide staining based flow cytometry. It is filed as functional. An outline of the steps: (§1)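 A549 seeded in six-well plates at 3 × 10⁵ cells/well and treated for 12 or 24 h; vehicle 0.01% DMSO. Cells fixed overnight in ice-cold 70% ethanol, treated with RNase A at 37 °C for 30 min, then stained with PI at 4 °C for 30 min. About 10 000 events acquired by flow cytometry at 488 nm; three experiments.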

The subject of experiment [2] is A549. Description: Cell cycle arrest in human A549 cells assessed as decrease in S phase at 4 nM up to 24 hrs by propidium iodide staining based flow cytometry. It is filed as functional. An outline of the steps:
as §1

Experiment [3] deals with A549. Description: Induction of apoptosis in human A549 cells assessed as downregulation of Bcl2 level at 2 to 4 nM after 24 to 48 hrs by Western blot method. It is filed as functional, cell-based. An outline of the steps: (§2)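 A549 seeded in 60 mm dishes at 5 × 10⁵ cells and treated for 24 or 48 h. Lysed in RIPA buffer on ice for 30 min and spun at 12 500g. Protein measured by BCA; 40 μg run on 8−12% SDS−PAGE and moved to nitrocellulose. Blocked in 5% milk, primary antibodies at 4 °C overnight, HRP secondary 2 h, ECL detection.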
(Immunoblotting shows a protein as a band on a membrane.)

The subject of experiment [4] is A549. Description: Antimigratory activity against human A549 cells assessed as suppression of wound healing at 4 nM after 24 hrs by phase contrast microscopic method. It is filed as functional, cell-based. An outline of the steps: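 Scratch wound assay: A549 plated at 5 × 10⁴ cells/dish and grown 24 h before scraping with a 10 μL tip. Medium then swapped to serum-free DMEM containing compound (4 nM) for 24 h. After a PBS wash, wound images taken at 0 and 24 h; at least three independent experiments.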

Experiment [5] concerns A549. Briefly: Induction of apoptosis in human A549 cells assessed as upregulation of Bax level at 2 to 4 nM after 24 to 48 hrs by Western blot method. It is filed as functional, cell-based. An outline of the steps: as §2
The test system of experiment [6] is A549. Description: Cell cycle arrest in human A549 cells assessed as accumulation at G2/M phase up to 24 hrs by propidium iodide staining based flow cytometry. Type of experiment: functional. An outline of the steps: as §1
The subject of experiment [7] is A549. Briefly: Induction of apoptosis in human A549 cells assessed as upregulation of Bad level at 2 to 4 nM after 24 to 48 hrs by Western blot method. It is filed as functional, cell-based. An outline of the steps: as §2
Experiment [8] is filed under the species Sus scrofa. Briefly: Inhibition of porcine brain tubulin polymerization measured every 60 secs for 90 mins by DAPI staining based fluorescence assay. An outline of the steps: (§3)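 Purified tubulin was tested in a kit assay. Final buffer: 80 mM PIPES sesquisodium (pH 6.9), 2.0 mM MgCl₂, 0.5 mM EGTA, 1 mM GTP, 10.2% glycerol. Compound (0.1–10 μM) was prewarmed at 37 °C for 1 min before tubulin was added. DAPI reporter fluorescence (ex 340 / em 410 nm) was read every 60 s for 90 min. Area under the curve gave percent inhibition versus control and the IC50.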

For experiment [9], the system named is A549. Briefly: Antitumor activity against human A549 cells xenografted in Balb/c mouse assessed as tumor growth inhibition at 2.5 mg/kg, ip treated once in 2 days for 10 days relative to control. The note with it: read-out: TGI. Type of experiment: functional. An outline of the steps: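 Male BALB/c nude mice, 5 weeks old, 18−20 g. Right flank injected sc with 0.1 mL of 1 × 10⁷ cells/mL log-phase A549 in FBS-free DMEM. At ~100 mm³, randomised into groups of 5 and dosed ip every 2 days; vehicle controls got equal volume. Tumour volume (0.5 × length × width²) and body weight recorded every 2 days.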

Experiment [10] is filed under the species Sus scrofa. Description: Inhibition of porcine brain tubulin polymerization at 7.5 uM measured every 60 secs for 90 mins by DAPI staining based fluorescence assay relative to control. An outline of the steps: as §3
The test system of another experiment is A549/CDDP. Description: Growth inhibition of human A549/CDDP cells after 48 hrs by MTT assay. It is filed as functional, cell-based. An outline of the steps:
(§4)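 MTT assay: log-phase cells plated at 5 × 10³/well for 24 h, then exposed to a range of test concentrations for 48 h. MTT (5 mg/mL) added for 4 h, formazan dissolved in DMSO, absorbance read at 570 nm. IC50 is the concentration giving 50% growth inhibition, from dose-response curves; at least three independent experiments, mean ± SE.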

Experiment [11] deals with A549. Description: Growth inhibition of human A549 cells after 48 hrs by MTT assay. Type of experiment: functional, cell-based. As to conditions: A549, 48 h. In general terms: Tetrazolium assays rely on reduction of a dye to a coloured formazan, in cell work by metabolically active cells.
Experiment [12] can be described thus: Growth inhibition of human HepG2/DOX cells after 48 hrs by MTT assay. It is filed as functional, cell-based. An outline of the steps: as §4
A further experiment has as its system HepG2. Description: Growth inhibition of human HepG2 cells after 48 hrs by MTT assay. Type of experiment: functional, cell-based. The note with it: HepG2, 48 h. An outline of the steps:
as §4

Experiment [13] in a line: Resistance factor, ratio of IC50 for human A549/CDDP cells to IC50 for human A549 cells. Type of experiment: functional. An outline of the steps: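 MTT assay: log-phase cells were seeded at 5 × 10³/well for 24 h, then exposed to a concentration series for 48 h. MTT (5 mg/mL) was added for 4 h, formazan was dissolved in DMSO, and A570 was read. IC50 values came from dose–response curves of at least three independent experiments. Resistance factor = IC50 in the resistant line / IC50 in the parental sensitive line.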

Counter-ions that a name gives are not always drawn. Active and inactive are the calls of the source. No cut-off for these calls is given here.

Consider `Cc1nc(N(C)c2ccc([Se]C#N)cc2)c2ccccc2n1`, for which the result with A549 [1], with A549 [2], in the experiment with A549 [3], in the experiment with A549 [4], with A549 [5] and with A549 [7] was Active. For the same molecule, the Activity entry with A549 [6] was “Dose-dependent effect”. Moreover, the inhibition entry in the experiment filed under Sus scrofa [8] was “Dose-dependent effect”.

Turning to `COc1ccc(N(C)c2nc(C)nc3ccccc23)cc1` [VERUBULIN HYDROCHLORIDE], the inhibition in vivo at 2.5 mg/kg in the experiment on A549 [9] turned out to be 68.6%.

Consider `C[Se]c1ccc(N(C)c2nc(C)nc3ccccc23)cc1F` [listing 1 of 2 here], for which the inhibition in vivo at 2.5 mg/kg in the experiment with A549 [9] came out at 77.2%.

`COc1ccc(N(C)c2nc(C)nc3ccccc23)cc1`: in the experiment with A549 [4], the outcome was Active. Further, in the experiment filed under Sus scrofa [10], the inhibition is 77.6%.

Consider `C[Se]c1ccc(N(C)c2nc(C)nc3ccccc23)cc1F` [listing 2 of 2 here], for which the outcome in the experiment on A549 [4] was Active. Moreover, the inhibition in the experiment listed under Sus scrofa [10] was 90.5%; in the experiment filed under Sus scrofa [8] it was “Dose-dependent effect”. Further, in the experiment on A549 [6], the Activity result is “Dose-dependent effect”.

`COc1cccc2c1C(=O)c1c(O)c3c(c(O)c1C2=O)C[C@@](O)(C(=O)CO)C[C@@H]3O[C@H]1C[C@H](N)[C@H](O)[C@H](C)O1` [DOXORUBICIN]: the IC50 was 4590 nM in the experiment on A549/CDDP, 2900 nM in the experiment on A549 [11], more than 10000 nM in experiment [12] and 1890 nM in the experiment on HepG2. For the same molecule, the “Ratio IC50” value in experiment [13] is reported as 1.58.
